Assay results published in PubChem BioAssay AID624400 (The Scripps Research Institute Molecular Screening Center, 2012).

What follows are compounds tested on aryl hydrocarbon receptor (Cavia porcellus) (assay: competitors of radiolabeled TCDD at AHR – cell lysate, guinea pig liver cytosol, radiometric, set 2, counter-screen for AHR activator project, late-stage follow-up (AID 624400)). Conditions: [3H]TCDD binding, hydroxyapatite, at 10 µM, hits give high values.
Procedure, shortened: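 System: guinea pig hepatic cytosol with AHR; Amount: cytosol diluted to 2 mg protein per mL; Probe or stimulus: [3H]TCDD radioligand at 2 nM final; Replication: triplicate; Measured by: scintillation counting of hydroxyapatite-captured radioligand; Compound dosing: 10 µM single dose, 2% DMSO; Timing: 1 h binding incubation at room temperature; Medium: HEDG buffer, pH 7.5.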

| inhibition [%] | SMILES |
| --- | --- |
| 61.7 | Cc1ccc(-c2cc(-c3ccc(Cl)cc3)n[nH]2)c(O)c1 |
| 19.8 | Cc1ccc(-c2cc(-c3ccc(F)cc3)n[nH]2)c(O)c1 |
| 34.8 | Cc1ccc(-c2cc(-c3cccc(F)c3)n[nH]2)c(O)c1 |
